Reference: ChEMBL document CHEMBL1130162, “Structure-activity relationships of cysteine-lacking pentapeptide derivatives that inhibit ras farnesyltransferase” (J Med Chem, 1997)

Legend:
[1] = biological target: T1, Protein farnesyltransferase (Rattus norvegicus, UniProt Q02293+Q04631); assay: Inhibition of rat brain farnesyltransferase in 5 mM potassium phosphate and 50 mM HEPES buffer
Outline: (§1)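 40-fold purified rat brain FTase at pH 7.4 with 1.2 mM MgCl2, leupeptin, pepstatin and PMSF. Substrates: [1-3H]farnesyl pyrophosphate (0.12 μM final) and biotinyl-aminoheptanoyl-TKCVIM peptide (0.1 μM final). Compounds were serially diluted from DMSO and incubated 30 min at 37 °C. Stopped with streptavidin beads in acidic Mg acetate/BSA and scintillation counted.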

[2] = biological target: T1, Protein farnesyltransferase; assay: Inhibition of rat brain farnesyltransferase in 30 mM potassium phosphate buffer; outline: as §1
[3] = biological target: T1, Protein farnesyltransferase; assay: Inhibition of rat brain farnesyltransferase in 50 mM HEPES buffer; outline: as §1
[4] = biological target: T1, Protein farnesyltransferase; assay: Inhibitory concentration against rat brain farnesyltransferase
Outline: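 Rat brain FTase (40-fold purified), pH 7.4, in 30 mM potassium phosphate, 5 mM phosphate plus 50 mM Hepes, or 50 mM Hepes. Buffer also held 7 mM DTT, 1.2 mM MgCl2 and protease inhibitors. Final substrates were 0.12 μM [1-3H]FPP and 0.1 μM biotinyl-aminoheptanoyl-TKCVIM, with inhibitor varied from DMSO stock. Reaction ran 30 min at 37 °C, was stopped with streptavidin beads, and was counted by scintillation proximity. Generally n = 2.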

[5] = biological target: geranylgeranyltransferase type-I (Rattus norvegicus, UniProt P53610+Q04631); assay: Inhibition of rat brain Geranylgeranyl transferase type I; settings: in the assay text read “rat” for “rat brain”
Outline: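 Rat GGTase-I expressed in Sf9 cells, assayed like the FTase test. Substrates were geranylgeranyl pyrophosphate and biotinyl-aminoheptanoyl-Thr-Lys-Cys-Val-Ile-Leu, with inhibitor varied from DMSO stock. Incubation at 37 °C. Streptavidin bead capture with radioactivity count as the read-out.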

[6] = biological target: Protein farnesyltransferase (Homo sapiens, UniProt P49354+P49356); assay: Inhibition of human farnesyltransferase; assay type: protein-complex assay

Row | IC50 [4] [nM] | SMILES | IC50 [1] [nM] | IC50 [2] [nM] | IC50 [3] [nM] | also measured
1 |  | C[C@H](NC(=O)[C@@H](Cc1c[nH]c2ccccc12)NC(=O)[C@@H](COCc1ccccc1)NC(=O)C(Cc1ccc(CP(=O)(O)O)cc1)NC(=O)[C@@H](Cc1cnc[nH]1)NC(=O)OCc1ccccc1)C(N)=O (stereo partly specified) | 280 | 200 | 190 | 
2 |  | C[C@H](NC(=O)[C@@H](Cc1c[nH]c2ccccc12)NC(=O)[C@@H](COCc1ccccc1)NC(=O)[C@@H](Cc1ccc(OP(=O)(O)O)cc1)NC(=O)[C@@H](Cc1c[nH]cn1)NC(=O)OCc1ccccc1)C(N)=O | 9 | 13 | 6 | 
3 | 35 | C[C@@H](NC(=O)[C@H](Cc1c[nH]c2ccccc12)NC(=O)[C@H](COCc1ccccc1)NC(=O)[C@H](Cc1ccc(O)cc1)NC(=O)[C@H](Cc1c[nH]cn1)NC(=O)OCc1ccccc1)C(N)=O (single isomer, unassigned) | 102 | 35 | 510 | 
4 |  | C[C@H](NC(=O)[C@@H](Cc1c[nH]c2ccccc12)NC(=O)[C@@H](COP(=O)(O)O)NC(=O)[C@@H](Cc1ccc(OCc2ccccc2)cc1)NC(=O)[C@@H](Cc1cnc[nH]1)NC(=O)OCc1ccccc1)C(N)=O | 360 | 240 | 660 | 
5 | 20 | C[C@@H](NC(=O)[C@H](Cc1c[nH]c2ccccc12)NC(=O)[C@H](COCc1ccccc1)NC(=O)[C@H](Cc1ccc(OCc2ccccc2)cc1)NC(=O)[C@H](Cc1c[nH]cn1)NC(=O)OCc1ccccc1)C(N)=O (single isomer, unassigned) | 76 | 20 | 1600 | IC50 [5]: 1250 nM; IC50 [6]: 10 nM
6 | 250 | CC(NC(=O)[C@@H](COCc1ccccc1)NC(=O)[C@@H](Cc1ccc(OCc2ccccc2)cc1)NC(=O)[C@@H](Cc1cnc[nH]1)NC(=O)OCc1ccccc1)C(=O)N[C@@H](C)C(N)=O (stereo partly specified) |  |  |  | 
7 |  | CCOP(=O)(Cc1ccc(CC(NC(=O)[C@@H](Cc2cnc[nH]2)NC(=O)OCc2ccccc2)C(=O)N[C@H](COCc2ccccc2)C(=O)N[C@H](Cc2c[nH]c3ccccc23)C(=O)N[C@@H](C)C(N)=O)cc1)OCC (stereo partly specified) | 49 | 25 | 75 | 
8 | 48 | COC(=O)[C@H](C)NC(=O)[C@@H](Cc1c[nH]c2ccccc12)NC(=O)[C@@H](COCc1ccccc1)NC(=O)[C@@H](Cc1ccc(OCc2ccccc2)cc1)NC(=O)[C@@H](Cc1cnc[nH]1)NC(=O)OCc1ccccc1 |  |  |  | 
9 | 64 | C[C@H](NC(=O)[C@@H](Cc1c[nH]c2ccccc12)NC(=O)[C@@H](COCc1ccccc1)NC(=O)[C@@H](Cc1ccc(OCc2ccccc2)cc1)NC(=O)[C@@H](Cc1cnc[nH]1)NC(=O)OCc1ccccc1)C(=O)NN |  |  |  | 
10 | 35 | C[C@H](NC(=O)[C@@H](Cc1c[nH]c2ccccc12)NC(=O)[C@@H](COCc1ccccc1)NC(=O)[C@@H](Cc1ccc(OCc2ccccc2)cc1)NC(=O)[C@H](Cc1cnc[nH]1)NC(=O)OCc1ccccc1)C(N)=O |  |  |  | 
11 | 4700 | C[C@H](NC(=O)[C@@H](Cc1c[nH]c2ccccc12)NC(=O)[C@@H](COCc1ccccc1)NC(=O)[C@@H](Cc1ccc(OCc2ccccc2)cc1)NC(=O)C(N)CCCNC(=O)OCc1ccccc1)C(N)=O (stereo partly specified) |  |  |  | 
12 | 1100 | CC(NC(=O)[C@@H](Cc1ccc(OCc2ccccc2)cc1)NC(=O)[C@@H](Cc1c[nH]cn1)NC(=O)OCc1ccccc1)C(=O)N[C@H](Cc1c[nH]c2ccccc12)C(=O)N[C@@H](C)C(N)=O (stereo partly specified) |  |  |  | 
13 | > 20000 | C[C@H](NC(=O)[C@@H](Cc1c[nH]c2ccccc12)NC(=O)[C@@H](COCc1ccccc1)NC(=O)[C@@H](Cc1ccc(OCc2ccccc2)cc1)NC(=O)C(Cc1c[nH]c2ccccc12)NC(=O)OCc1ccccc1)C(N)=O (stereo partly specified) |  |  |  | 
14 | 48 | C[C@H](NC(=O)[C@@H](Cc1c[nH]c2ccccc12)NC(=O)[C@@H](COCc1ccccc1)NC(=O)[C@@H](Cc1ccc(OCc2ccccc2)cc1)NC(=O)[C@@H](Cc1c[nH]cn1)NC(=O)OCc1ccccc1)C(=O)O |  |  |  | 
15 | 3200 | C[C@H](NC(=O)[C@@H](Cc1c[nH]c2ccccc12)NC(=O)[C@@H](COCc1ccccc1)NC(=O)[C@@H](Cc1ccc(OCc2ccccc2)cc1)NC(=O)[C@@H](Cc1cnc[nH]1)NC(=O)OC1CCC1)C(N)=O |  |  |  | 
